Bioassay records deposited in PubChem BioAssay by several laboratories.
Compounds with a hit are over-represented: about 1.9% of the library has one in this group of screens.
ADAM17 inh: inhibitors of human ADAM17; P78536; recombinant ADAM17, EDANS/DABCYL FRET peptide cleavage; actives 0.83% (n = 370,000); inhibition, % at 6.95 µM;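 active = inhibition above the mean of compounds lying between control limits plus 3 SD, set per campaign, cut at about 8.5% in these data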;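 note: 0% = DMSO-only wells as the low control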
ADAM10 inh: ADAM10 inhibition, QFRET primary screen; inhibition, % at 7 µM; O14672; recombinant ADAM10, EDANS/DABCYL FRET peptide cleavage, 3 h; actives 0.62% (n = 370,000); AID 720582;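 active = inhibition above a per-campaign cutoff equal to the mean of compounds falling between control-based bounds plus 3 SD, cut at about 20% in these data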;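 note: 0% = DMSO wells while the 100% control is not disclosed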
SENP1 FRET inh: blocks the human SENP1 SUMO protease catalytic domain. Q9P0U3. recombinant SENP1 catalytic domain, CyPet-SUMO1-YPet FRET cleavage. inhibition, % at 10 µM. actives 0.21% (n = 360,000);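 active = inhibition at least 30% at 10 µM, raw YFP signal under a set limit, fluorescence ratio 0.5 to 1.5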;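 note: 0% = enzyme with DMSO and 100% = no enzyme wells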
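Controls: no-enzyme wells low, DMSO-plus-enzyme wells high control. Test system: human recombinant His6-tagged SENP1 catalytic domain enzyme. Reagent: SFCypet-SUMO1-SFYpet FRET protein substrate, 25 nM final. Doses: one dose per compound, 10 µM, 0.5% DMSO. Detection: FRET, CFP and YFP emission. Timing: 50 min reaction at room temperature.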
FAS-TE inh: FAS thioesterase (human) inhibition. recombinant FAS-TE, OMFH fluorogenic substrate, fluorescence endpoint. inhibition, % at 15 µM. actives 0.67% (n = 360,000). AID 602261;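 active = compounds whose normalised, plate-corrected inhibition of enzyme fluorescence in the single-dose primary screen is 50% or more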;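 note: 0% = DMSO with enzyme and 100% = substrate without enzyme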
Target sequence (P49327 whole entry, looked up): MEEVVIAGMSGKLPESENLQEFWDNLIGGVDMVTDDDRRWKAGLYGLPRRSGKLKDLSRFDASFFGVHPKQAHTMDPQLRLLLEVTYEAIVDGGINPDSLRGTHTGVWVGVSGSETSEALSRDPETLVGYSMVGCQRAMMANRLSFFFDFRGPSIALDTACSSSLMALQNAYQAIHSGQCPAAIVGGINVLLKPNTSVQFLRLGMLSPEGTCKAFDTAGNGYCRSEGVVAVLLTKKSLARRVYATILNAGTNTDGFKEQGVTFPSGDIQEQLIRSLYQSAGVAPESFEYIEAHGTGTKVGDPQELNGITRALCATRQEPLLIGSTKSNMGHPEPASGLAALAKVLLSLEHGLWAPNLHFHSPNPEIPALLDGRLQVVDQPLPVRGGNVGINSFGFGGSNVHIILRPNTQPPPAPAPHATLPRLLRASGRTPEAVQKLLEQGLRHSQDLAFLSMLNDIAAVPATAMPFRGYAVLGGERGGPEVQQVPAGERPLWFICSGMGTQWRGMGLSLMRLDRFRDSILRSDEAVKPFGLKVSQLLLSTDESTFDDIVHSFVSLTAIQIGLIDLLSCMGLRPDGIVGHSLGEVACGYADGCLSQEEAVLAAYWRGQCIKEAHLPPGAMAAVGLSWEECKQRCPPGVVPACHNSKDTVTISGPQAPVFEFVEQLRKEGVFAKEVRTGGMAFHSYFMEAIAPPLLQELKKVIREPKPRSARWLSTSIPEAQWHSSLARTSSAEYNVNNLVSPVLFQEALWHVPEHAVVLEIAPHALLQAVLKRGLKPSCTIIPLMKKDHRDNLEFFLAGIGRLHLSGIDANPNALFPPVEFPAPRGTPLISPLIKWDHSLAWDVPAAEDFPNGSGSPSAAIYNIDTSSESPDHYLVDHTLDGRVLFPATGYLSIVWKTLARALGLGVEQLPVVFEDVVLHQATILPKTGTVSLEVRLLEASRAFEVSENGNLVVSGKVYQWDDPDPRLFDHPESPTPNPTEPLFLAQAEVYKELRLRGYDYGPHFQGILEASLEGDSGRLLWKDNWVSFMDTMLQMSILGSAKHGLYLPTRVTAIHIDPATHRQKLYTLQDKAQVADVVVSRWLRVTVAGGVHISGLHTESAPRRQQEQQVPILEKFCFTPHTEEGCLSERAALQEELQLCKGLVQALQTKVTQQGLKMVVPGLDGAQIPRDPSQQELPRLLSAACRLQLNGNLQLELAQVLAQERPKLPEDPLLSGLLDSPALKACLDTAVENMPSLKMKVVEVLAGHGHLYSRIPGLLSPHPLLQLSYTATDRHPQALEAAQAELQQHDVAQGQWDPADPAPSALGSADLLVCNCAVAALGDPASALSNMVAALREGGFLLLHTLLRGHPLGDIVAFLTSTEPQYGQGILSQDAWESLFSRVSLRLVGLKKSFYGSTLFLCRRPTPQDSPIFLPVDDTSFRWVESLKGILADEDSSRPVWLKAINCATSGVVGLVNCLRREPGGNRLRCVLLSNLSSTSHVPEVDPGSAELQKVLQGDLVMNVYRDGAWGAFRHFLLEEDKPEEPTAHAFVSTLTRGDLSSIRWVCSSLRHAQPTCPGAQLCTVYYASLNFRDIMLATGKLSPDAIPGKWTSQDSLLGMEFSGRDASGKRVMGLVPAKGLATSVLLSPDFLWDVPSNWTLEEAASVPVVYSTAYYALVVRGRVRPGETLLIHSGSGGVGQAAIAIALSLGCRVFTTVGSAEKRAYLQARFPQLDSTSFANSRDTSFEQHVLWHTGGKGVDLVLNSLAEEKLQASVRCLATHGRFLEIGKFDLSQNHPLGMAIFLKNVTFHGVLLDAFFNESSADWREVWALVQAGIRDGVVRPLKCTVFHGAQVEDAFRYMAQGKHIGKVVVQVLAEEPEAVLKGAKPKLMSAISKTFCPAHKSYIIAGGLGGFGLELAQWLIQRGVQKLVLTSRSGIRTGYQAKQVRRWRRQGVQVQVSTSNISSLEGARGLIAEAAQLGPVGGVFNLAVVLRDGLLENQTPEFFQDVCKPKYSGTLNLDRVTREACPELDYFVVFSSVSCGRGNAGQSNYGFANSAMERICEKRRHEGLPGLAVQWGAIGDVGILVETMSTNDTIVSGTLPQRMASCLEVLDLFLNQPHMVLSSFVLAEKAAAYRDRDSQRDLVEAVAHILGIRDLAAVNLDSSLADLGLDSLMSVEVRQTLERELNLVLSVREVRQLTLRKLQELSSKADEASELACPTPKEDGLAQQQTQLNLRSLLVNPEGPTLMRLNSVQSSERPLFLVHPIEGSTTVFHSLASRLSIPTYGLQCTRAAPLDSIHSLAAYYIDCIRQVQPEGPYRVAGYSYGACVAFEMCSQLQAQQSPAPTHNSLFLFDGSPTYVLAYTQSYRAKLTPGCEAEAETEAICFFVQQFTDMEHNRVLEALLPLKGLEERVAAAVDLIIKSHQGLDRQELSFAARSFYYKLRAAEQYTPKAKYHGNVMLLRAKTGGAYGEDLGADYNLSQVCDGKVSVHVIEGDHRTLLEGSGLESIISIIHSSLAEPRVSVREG
FAS-TE inh conf: confirmation of human fatty acid synthase thioesterase inhibitors; inhibition, % at 15 µM; recombinant FAS-TE, OMFH fluorogenic substrate, fluorescence; actives 45% (n = 2,300); AID 624325; shares compounds with FAS-TE inh;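 active = compounds inhibiting the enzyme by at least 50% at 15 µM in any one of the replicates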;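 note: 0% = enzyme with DMSO only and 100% = wells lacking enzyme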
An asterisk follows results filed as active.

Cc1ccc(S(=O)(=O)Cn2nnnc2C(C(C)C)N2CCN(c3nc4ccccc4s3)CC2)cc1 (configuration not stated) was read as ADAM17 inh 1, ADAM10 inh 10, SENP1 FRET inh 0, FAS-TE inh 60* and FAS-TE inh conf 41.
Screening C=c1[nH]cc(C(C)c2c(C)n(C)c3ccccc23)/c1=C/C (configuration not stated) returned ADAM17 inh -8 and ADAM10 inh -24.
`Cc1ccc(S(=O)(=O)/N=C(\Sc2ccccc2)c2ccccc2)cc1` gave ADAM17 inh -8, ADAM10 inh 1, SENP1 FRET inh 2, FAS-TE inh 63* and FAS-TE inh conf 51*.
For COC(=O)C(Cc1c[nH]c2ccccc12)NC(=O)c1cccs1 (configuration not stated) the results were ADAM17 inh -2, ADAM10 inh -2, SENP1 FRET inh -2 and FAS-TE inh -4.
Screening CCOC(=O)Cn1cc(CN2C(C(=O)OC)CN(Cc3ccccc3)CCS2(=O)=O)nn1 (configuration not stated) returned ADAM17 inh -1 and ADAM10 inh 2.
For CCOC1=C2CN(S(=O)(=O)c3ccc(C)cc3)[C@H](c3cccc4ccccc34)C[C@H]2[C@H]2C(=O)N(c3ccccc3)C(=O)[C@H]2C1 the results were ADAM17 inh -1, ADAM10 inh 1, SENP1 FRET inh 2, FAS-TE inh 77* and FAS-TE inh conf 24.
O=C1NC(=Nc2ccccc2)S/C1=C\c1ccccc1 was read as ADAM17 inh -3, ADAM10 inh -7, SENP1 FRET inh -1 and FAS-TE inh 0.
`COc1ccc(C2c3c(ccc4ccccc34)Oc3ncn4nc(-c5ccco5)nc4c32)cc1` (configuration not stated) gave ADAM17 inh -1, ADAM10 inh 1, SENP1 FRET inh 1, FAS-TE inh 72* and FAS-TE inh conf 14.
Screening C[C@H]1COc2cc(Br)ccc2S(=O)(=O)N1Cc1cn(Cc2ccc(C(F)(F)F)cc2)nn1 returned ADAM17 inh -4 and ADAM10 inh -3.
`COC(=O)[C@]12C[C@H](CC(=O)N3CCN(C(=O)C4CC4)CC3)C(=O)N(Cc3ccc4c(c3)OCO4)C1=C[C@H](C(C)C)O[C@@H]2C1CC1` gave ADAM17 inh -1 and ADAM10 inh 4.
`O=C(NCc1ccc(Cl)cc1)OCCN1C(=O)CCC12CCC(c1ccccc1)CC2` (configuration not stated) gave ADAM17 inh 3 and ADAM10 inh 5.
For O=[N+]([O-])c1c(NCCCO)cc(Sc2nc3ccccc3s2)c2nonc12 the results were SENP1 FRET inh -13, FAS-TE inh 77* and FAS-TE inh conf 75*.
`O=C(Nc1ccc(OC(F)(F)F)cc1)Nc1cccc([N+](=O)[O-])c1` gave ADAM17 inh 7, ADAM10 inh 13, SENP1 FRET inh 3, FAS-TE inh 73* and FAS-TE inh conf 49*.
O=C(NCCOc1ccccc1)c1cc(C(=O)NCCOc2ccccc2)cc([N+](=O)[O-])c1 was read as ADAM17 inh 4, ADAM10 inh 12, SENP1 FRET inh 2, FAS-TE inh 75* and FAS-TE inh conf 77*.
Screening C=CCn1c(C)c(C(C)=O)c(N2CCN(C(c3ccccc3)c3ccccc3)CC2)nc1=S returned ADAM17 inh 2, ADAM10 inh -6, SENP1 FRET inh -87, FAS-TE inh 58* and FAS-TE inh conf 0.
`O=C(c1ccc([N+](=O)[O-])cc1)N1CCC(n2nnc3cc(F)ccc32)CC1` gave ADAM17 inh 0, ADAM10 inh 2, SENP1 FRET inh -1 and FAS-TE inh 5.
For COCC1CCN(C(=O)c2cc(COc3ccccc3SC)on2)C1 (configuration not stated) the results were ADAM17 inh 0, ADAM10 inh -2, SENP1 FRET inh 1 and FAS-TE inh 3.
Screening Cc1ccc([N+](=O)[O-])cc1NC(=O)CN(C(=O)c1ccccc1Cl)C1CCCCC1 returned ADAM17 inh 4, ADAM10 inh -3, SENP1 FRET inh -6, FAS-TE inh 74* and FAS-TE inh conf 15.
CN(c1ccccc1)S(=O)(=O)c1cccc(NC(=O)CCNC(=O)c2ccc([N+](=O)[O-])cc2)c1 was read as ADAM17 inh 3, ADAM10 inh 14, SENP1 FRET inh 2, FAS-TE inh 54* and FAS-TE inh conf 61*.
For CCN1C(=O)[C@H]2[C@@H](c3ccc(C)cc3)N3C(=O)N(c4ccccc4)C(=O)[C@@]3(Cc3ccc(Cl)cc3)[C@H]2C1=O the results were SENP1 FRET inh 2, FAS-TE inh 63* and FAS-TE inh conf 32.
`COC(=O)C1CN(Cc2ccc(Cl)cc2)CCS(=O)(=O)N1Cc1cn(Cc2ccccc2)nn1` (configuration not stated) gave ADAM17 inh -3 and ADAM10 inh -7.
For Cc1noc(C)c1COc1cccc(C(=O)OC(C)C#N)c1 (configuration not stated) the results were ADAM17 inh -2, ADAM10 inh 1, SENP1 FRET inh 0 and FAS-TE inh 0.
`CCOC(=O)CC[C@@H]1CC[C@]2(CCCN(S(=O)(=O)c3ccccc3)C2)O1` gave ADAM17 inh -3 and ADAM10 inh -5.
O=c1c2ccccc2nc(SCc2ccc([N+](=O)[O-])cc2)n1CCCO was read as ADAM17 inh 0, ADAM10 inh -2, SENP1 FRET inh 4, FAS-TE inh 68* and FAS-TE inh conf 50*.
COc1cccc(-c2csc(N3CCN(CC(=O)NNC(=O)c4ccc(Br)cc4)CC3)n2)c1 was read as ADAM17 inh 3, ADAM10 inh 6, SENP1 FRET inh 1 and FAS-TE inh 2.
`CCN1CCN(C(=O)c2ccc(COc3cccc(Cl)c3)o2)CC1` gave ADAM17 inh -3, ADAM10 inh 7, SENP1 FRET inh -2 and FAS-TE inh -2.
Screening CC(Oc1ccccc1)C(=O)N1CCC2(CC1)Oc1ccc(F)cc1C(=O)C21CC(c2ccccc2)=NO1 (configuration not stated) returned ADAM17 inh -1, ADAM10 inh 6, SENP1 FRET inh -2, FAS-TE inh 62* and FAS-TE inh conf 7.
N#CCC[C@H]1CC[C@]2(CCCN(C(=O)c3ccccc3)C2)O1 was read as ADAM17 inh -2 and ADAM10 inh -12.
Screening Cc1ccc(NC(=S)NNC(=O)c2c(Cl)c(C)nn2C)cc1 returned ADAM17 inh 1, ADAM10 inh 1, SENP1 FRET inh 2 and FAS-TE inh -11.
For CCOC(=O)[C@@H]1[C@H]2COc3ccc(Br)cc3[C@@H]2N2C(=O)N(c3ccc(C)cc3)C(=O)[C@]12C the results were ADAM17 inh -1, ADAM10 inh 9, SENP1 FRET inh 0 and FAS-TE inh 36.
